Test system: U2OS
Test: Multiplex assay against U2OS
Assay type: toxicity, cell-based
Details: human
Outline: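 Hoechst33342, BioTracker Green Microtubule Cytoskeleton Dye, MitoTracker Red and Annexin V Alexa Fluor 680 were added to live cells at seeding, and imaging on a CQ1 microscope at 37°C and 5% CO2 followed compound addition. Gating by CellPathfinder machine learning separated cells into Hoechst high-intensity objects or normal cells, then normal cells into healthy, pyknosed or fragmented nuclei, then pyknosed cells into mitotic or apoptotic. Per cents of healthy-nucleus cells are reported for the tubulin, mitochondrial-mass and membrane-permeability phenotypes.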

[1] = 12 h, 1 µM, compound concentration 1 uM, replicate 1
[2] = 12 h, 1 µM, compound concentration 1 uM, replicate 2
[3] = 12 h, 10 µM, compound concentration 10 uM, replicate 1
[4] = 12 h, 10 µM, compound concentration 10 uM, replicate 2
[5] = 24 h, 1 µM, compound concentration 1 uM, replicate 1
[6] = 24 h, 1 µM, compound concentration 1 uM, replicate 2
[7] = 24 h, 10 µM, compound concentration 10 uM, replicate 1
[8] = 24 h, 10 µM, compound concentration 10 uM, replicate 2
[9] = 48 h, 1 µM, compound concentration 1 uM, replicate 1
[10] = 48 h, 1 µM, compound concentration 1 uM, replicate 2
[11] = 48 h, 10 µM, compound concentration 10 uM, replicate 1
[12] = 48 h, 10 µM, compound concentration 10 uM, replicate 2

In the case of CC(C)NC(=O)N1CC[C@H](NC2=Nc3cc(F)ccc3N(CC(F)F)c3ccc(Cl)cc32)C1, the “Population Apoptotic (%)” value [1] is reported as 50%, the “Population Fragmented Nuclei (%)” value [1] is reported as 11% and the “Population Healthy Nuclei (%)” value [1] is reported as 75%. The “Population Hoechst High Intensity Objects (%)” value [1] was 7%, the “Population Membrane Permeable-Phenotype (%)” value [1] was 7% and the “Population Mitochondria Different-Phenotype (%)” value [1] was 8%. For the same compound, the “Population Mitotic Cells (%)” value [1] was 50%, the “Population Normal (%)” value [1] was 92% and the “Population Pyknosed Nuclei (%)” value [1] was 13%. The “Population Tubulin-Different-Phenotype (%)” value [1] was 19%, the “Total Cell Count” value [1] was 469 and the “Population Apoptotic (%)” value [2] was 33%. The “Population Fragmented Nuclei (%)” value [2] was 5%, the “Population Healthy Nuclei (%)” value [2] was 89% and the “Population Hoechst High Intensity Objects (%)” value [2] was 9%. The “Population Membrane Permeable-Phenotype (%)” value [2] was 4%, the “Population Mitochondria Different-Phenotype (%)” value [2] was 18% and the “Population Mitotic Cells (%)” value [2] was 66%. For the same compound, the “Population Normal (%)” value [2] was 90%, the “Population Pyknosed Nuclei (%)” value [2] was 5% and the “Population Tubulin-Different-Phenotype (%)” value [2] was 14%. For the same compound, the “Total Cell Count” value [2] was 293, the “Population Apoptotic (%)” value [3] was 47% and the “Population Fragmented Nuclei (%)” value [3] was 11%. The “Population Healthy Nuclei (%)” value [3] was 72%, the “Population Hoechst High Intensity Objects (%)” value [3] was 11% and the “Population Membrane Permeable-Phenotype (%)” value [3] was 4%. The “Population Mitochondria Different-Phenotype (%)” value [3] was 52%, the “Population Mitotic Cells (%)” value [3] was 52% and the “Population Normal (%)” value [3] was 88%. The “Population Pyknosed Nuclei (%)” value [3] was 15%, the “Population Tubulin-Different-Phenotype (%)” value [3] was 89% and the “Total Cell Count” value [3] was 96. For the same compound, the “Population Apoptotic (%)” value [4] was 0%, the “Population Fragmented Nuclei (%)” value [4] was 6% and the “Population Healthy Nuclei (%)” value [4] was 81%. For the same compound, the “Population Hoechst High Intensity Objects (%)” value [4] was 13%, the “Population Membrane Permeable-Phenotype (%)” value [4] was 13% and the “Population Mitochondria Different-Phenotype (%)” value [4] was 63%. For the same compound, the “Population Mitotic Cells (%)” value [4] was 100%, the “Population Normal (%)” value [4] was 86% and the “Population Pyknosed Nuclei (%)” value [4] was 11%. The “Population Tubulin-Different-Phenotype (%)” value [4] was 58%, the “Total Cell Count” value [4] was 62 and the “Population Apoptotic (%)” value [5] was 53%. The “Population Fragmented Nuclei (%)” value [5] was 9%, the “Population Healthy Nuclei (%)” value [5] was 78% and the “Population Hoechst High Intensity Objects (%)” value [5] was 6%. For the same compound, the “Population Membrane Permeable-Phenotype (%)” value [5] was 10%, the “Population Mitochondria Different-Phenotype (%)” value [5] was 28% and the “Population Mitotic Cells (%)” value [5] was 46%. For the same compound, the “Population Normal (%)” value [5] was 93%, the “Population Pyknosed Nuclei (%)” value [5] was 12% and the “Population Tubulin-Different-Phenotype (%)” value [5] was 21%. The “Total Cell Count” value [5] was 453, the “Population Apoptotic (%)” value [6] was 50% and the “Population Fragmented Nuclei (%)” value [6] was 5%. The “Population Healthy Nuclei (%)” value [6] was 88%, the “Population Membrane Permeable-Phenotype (%)” value [6] was 6% and the “Population Mitochondria Different-Phenotype (%)” value [6] was 19%. The “Population Mitotic Cells (%)” value [6] was 50%, the “Population Pyknosed Nuclei (%)” value [6] was 5% and the “Population Tubulin-Different-Phenotype (%)” value [6] was 9%. For the same compound, the “Total Cell Count” value [6] was 281, the “Population Apoptotic (%)” value [7] was 56% and the “Population Fragmented Nuclei (%)” value [7] was 14%. For the same compound, the “Population Healthy Nuclei (%)” value [7] was 61%, the “Population Hoechst High Intensity Objects (%)” value [7] was 6% and the “Population Membrane Permeable-Phenotype (%)” value [7] was 15%. The “Population Mitochondria Different-Phenotype (%)” value [7] was 61%, the “Population Mitotic Cells (%)” value [7] was 43% and the “Population Normal (%)” value [7] was 93%. The “Population Pyknosed Nuclei (%)” value [7] was 23%, the “Population Tubulin-Different-Phenotype (%)” value [7] was 79% and the “Total Cell Count” value [7] was 112. For the same compound, the “Population Apoptotic (%)” value [8] was 83%, the “Population Fragmented Nuclei (%)” value [8] was 13% and the “Population Healthy Nuclei (%)” value [8] was 73%. The “Population Hoechst High Intensity Objects (%)” value [8] was 10%, the “Population Membrane Permeable-Phenotype (%)” value [8] was 6% and the “Population Mitochondria Different-Phenotype (%)” value [8] was 57%. The “Population Mitotic Cells (%)” value [8] was 16%, the “Population Normal (%)” value [8] was 90% and the “Population Pyknosed Nuclei (%)” value [8] was 13%. For the same compound, the “Population Tubulin-Different-Phenotype (%)” value [8] was 51%, the “Total Cell Count” value [8] was 75 and the “Population Apoptotic (%)” value [9] was 52%. For the same compound, the “Population Fragmented Nuclei (%)” value [9] was 10%, the “Population Healthy Nuclei (%)” value [9] was 77% and the “Population Membrane Permeable-Phenotype (%)” value [9] was 3%. For the same compound, the “Population Mitochondria Different-Phenotype (%)” value [9] was 23%, the “Population Mitotic Cells (%)” value [9] was 47% and the “Population Pyknosed Nuclei (%)” value [9] was 11%. The “Population Tubulin-Different-Phenotype (%)” value [9] was 23%, the “Total Cell Count” value [9] was 499 and the “Population Apoptotic (%)” value [10] was 25%. The “Population Fragmented Nuclei (%)” value [10] was 4%, the “Population Healthy Nuclei (%)” value [10] was 87% and the “Population Hoechst High Intensity Objects (%)” value [10] was 6%. The “Population Membrane Permeable-Phenotype (%)” value [10] was 10%, the “Population Mitochondria Different-Phenotype (%)” value [10] was 26% and the “Population Mitotic Cells (%)” value [10] was 75%. For the same compound, the “Population Normal (%)” value [10] was 93%, the “Population Pyknosed Nuclei (%)” value [10] was 7% and the “Population Tubulin-Different-Phenotype (%)” value [10] was 22%. The “Total Cell Count” value [10] was 259, the “Population Apoptotic (%)” value [11] was 82% and the “Population Fragmented Nuclei (%)” value [11] was 23%. The “Population Healthy Nuclei (%)” value [11] was 47%, the “Population Hoechst High Intensity Objects (%)” value [11] was 6% and the “Population Membrane Permeable-Phenotype (%)” value [11] was 20%. The “Population Mitochondria Different-Phenotype (%)” value [11] was 44%, the “Population Mitotic Cells (%)” value [11] was 17% and the “Population Normal (%)” value [11] was 93%. The “Population Pyknosed Nuclei (%)” value [11] was 29%, the “Population Tubulin-Different-Phenotype (%)” value [11] was 76% and the “Total Cell Count” value [11] was 160. The “Population Apoptotic (%)” value [12] was 69%, the “Population Fragmented Nuclei (%)” value [12] was 13% and the “Population Healthy Nuclei (%)” value [12] was 60%. For the same compound, the “Population Hoechst High Intensity Objects (%)” value [12] was 13%, the “Population Membrane Permeable-Phenotype (%)” value [12] was 41% and the “Population Mitochondria Different-Phenotype (%)” value [12] was 61%. The “Population Mitotic Cells (%)” value [12] was 30%, the “Population Normal (%)” value [12] was 86% and the “Population Pyknosed Nuclei (%)” value [12] was 25%. For the same compound, the “Population Tubulin-Different-Phenotype (%)” value [12] was 58% and the “Total Cell Count” value [12] was 115.

— ChEMBL document CHEMBL4689842, “EUbOPEN Chemogenomics Library wave 1” (2021)
